Data as given in ChEMBL document CHEMBL2384910, “Lead optimization of 5-amino-6-(2,2-dimethyl-5-oxo-4-phenylpiperazin-1-yl)-4-hydroxyhexanamides to reduce a cardiac safety issue: discovery of DS-8108b, an orally active renin inhibitor” (Bioorg Med Chem, 2013).
Residue numbers refer to the chain shown, from its start.

Legend:
[1] = target: T1, Renin (Macaca fascicularis) (UniProt Q6DLS0); experiment: Ratio of compound IC50 to aliskiren IC50 for renin in cynomolgus monkey plasma
T1 sequence (whole entry): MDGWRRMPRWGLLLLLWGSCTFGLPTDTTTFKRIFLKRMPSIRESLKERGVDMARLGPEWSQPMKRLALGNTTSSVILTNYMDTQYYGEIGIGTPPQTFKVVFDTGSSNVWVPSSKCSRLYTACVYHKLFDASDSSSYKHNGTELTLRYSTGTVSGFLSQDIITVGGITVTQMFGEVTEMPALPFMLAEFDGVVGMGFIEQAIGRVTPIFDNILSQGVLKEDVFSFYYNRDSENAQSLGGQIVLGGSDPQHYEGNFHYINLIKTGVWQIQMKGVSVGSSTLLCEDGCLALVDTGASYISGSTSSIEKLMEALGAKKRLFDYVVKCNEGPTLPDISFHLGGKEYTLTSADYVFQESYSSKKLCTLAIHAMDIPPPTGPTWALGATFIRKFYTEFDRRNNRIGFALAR

Renin [2] = target: T2, Renin (Macaca fascicularis, UniProt Q6DLS0); experiment: Inhibition of renin in cynomolgus monkey plasma after 1 hr by RIA
T2 sequence (Q6DLS0 whole entry): T1 sequence (whole entry)
Outline: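 Pooled mixed-gender EDTA cynomolgus monkey plasma with pH adjusting solution and Inhibitor A, compound in 1% DMSO final, incubated 1 h at 37 °C. Angiotensin I by competitive RIA; uninhibited and 4 °C controls define % inhibition; IC50 from four-parameter fit; ratio is compound IC50 over aliskiren IC50 in same plasma batch; ≥2 replicates.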

Renin [3] = target: T3, Renin (Homo sapiens, UniProt P00797); experiment: Inhibition of human recombinant renin using Arg-Glu(EDANS)-Ile-His-Pro-Phe-His-Leu-Val-Ile-His-Thr-Lys (DABCYL)-Arg as substrate incubated for 10 mins prior to substrate addition measured after 90 mins by fluorescence assay
T3 sequence (P00797 whole entry): T1 sequence (whole entry) with A68T, L214I, A235S
Outline: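 Trypsin-activated recombinant human renin in 50 mM Tris-HCl pH 7.9, 100 mM NaCl, preincubated with compound 10 min at room temperature; FRET substrate Arg-Glu(EDANS)…Lys(DABCYL)-Arg added, 90 min at 37 °C.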

Rattus norvegicus = experiment: Cardiotoxicity in Sprague-Dawley rat electrophysiology model assessed as QRS complex abnormalities at 10 mg/kg, iv by ECG analysis; assay type: toxicity, organism-based; set-up: dose 10 mg/kg, route intravenous; settings: in vivo
Outline: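 Male Sprague-Dawley rats anesthetized with inactin 100 mg/kg ip; surface lead II ECG recorded continuously. Compounds given as iv bolus via right jugular vein catheter after stabilization; QRS complex abnormality scored as no, moderate or severe change; n = 2 at 10 mg/kg.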

SMILES	Ratio IC50 [1]	IC50 (Renin [2])	IC50 (Renin [3])	Activity (Rattus norvegicus)
CC(C)[C@H](C[C@H](O)[C@@H](N)CN1CC(=O)N(c2ccccc2Cl)CC1(C)C)C(=O)NCC(C)(C)CO.O=C(O)/C=C/C(=O)O	0.8	9.6 nM	1.7 nM	Toxic
CC[C@H](C[C@H](O)[C@@H](N)CN1CC(=O)N(c2cc(F)ccc2C)CC1(C)C)C(=O)N[C@H]1C2CC3CC1C[C@](O)(C3)C2.O=C(O)/C=C/C(=O)O	0.9	4.6 nM	1.6 nM	Non-toxic
Cc1ccc(F)cc1N1CC(C)(C)N(C[C@H](N)[C@@H](O)C[C@H](C(=O)NCC(C)(C)C(=O)O)C(C)C)CC1=O	16	39 nM	16 nM	–
CC(C)CNC(=O)[C@@H](C[C@H](O)[C@@H](N)CN1CC(=O)N(c2ccccc2Cl)CC1(C)C)C(C)C.O=C(O)/C=C/C(=O)O	0.7	4 nM	1.4 nM	Toxic
CC[C@H](C[C@H](O)[C@@H](N)CN1CC(=O)N(c2ccccc2Cl)CC1(C)C)C(=O)N[C@H]1C2CC3CC1C[C@@](O)(C3)C2.O=C(O)/C=C/C(=O)O	0.7	1.8 nM	1.1 nM	Toxic
CCCCNC(=O)[C@@H](C[C@H](O)[C@@H](N)CN1CC(=O)N(c2ccccc2Cl)CC1(C)C)C(C)C.O=C(O)/C=C/C(=O)O	0.8	–	–	Toxic
CC[C@H](C[C@H](O)[C@@H](N)CN1CC(=O)N(c2ccccc2Cl)CC1(C)C)C(=O)Nc1ccc(F)cc1.O=C(O)/C=C/C(=O)O	0.9	3.4 nM	1.6 nM	Toxic
CC[C@H](C[C@H](O)[C@@H](N)CN1CC(=O)N(c2ccccc2Cl)CC1(C)C)C(=O)Nc1ccc(C)cc1.O=C(O)/C=C/C(=O)O	4.5	28 nM	3.2 nM	Toxic
CC(C)[C@H](C[C@H](O)[C@@H](N)CN1CC(=O)N(c2ccccc2Cl)CC1(C)C)C(=O)NCC(C)(C)O.O=C(O)/C=C/C(=O)O	1.9	15 nM	2.4 nM	Non-toxic
CC[C@H](C[C@H](O)[C@@H](N)CN1CC(=O)N(c2ccccc2Cl)CC1(C)C)C(=O)Nc1cc(OC)ccn1	13	33 nM	6.7 nM	–
CC[C@H](C[C@H](O)[C@@H](N)CN1CC(=O)N(c2ccccc2Cl)CC1(C)C)C(=O)NCC(C)(C)C.O=C(O)/C=C/C(=O)O	0.3	2.3 nM	0.8 nM	Toxic
C[C@H](C[C@H](O)[C@@H](N)CN1CC(=O)N(c2ccccc2Cl)CC1(C)C)C(=O)N[C@H]1C2CC3CC1C[C@](O)(C3)C2.O=C(O)/C=C/C(=O)O	1.6	7.3 nM	1.1 nM	Non-toxic
C[C@H](C[C@H](O)[C@@H](N)CN1CC(=O)N(c2ccccc2Cl)CC1(C)C)C(=O)NCC(C)(C)C	0.5	2.1 nM	1 nM	–
CC(C)[C@H](C[C@H](O)[C@@H](N)CN1CC(=O)N(c2ccccc2Cl)CC1(C)C)C(=O)NCC(C)(C)C(N)=O.O=C(O)/C=C/C(=O)O	1.2	–	–	Non-toxic
CC[C@H](C[C@H](O)[C@@H](N)CN1CC(=O)N(c2ccccc2Cl)CC1(C)C)C(=O)Nc1ccc(OC)cc1.O=C(O)/C=C/C(=O)O	2.1	11 nM	1.4 nM	Toxic
Cc1ccc(F)cc1N1CC(C)(C)N(C[C@H](N)[C@@H](O)C[C@H](C(=O)N[C@H]2C3CC4CC2C[C@](O)(C4)C3)C(C)C)CC1=O.O=C(O)/C=C/C(=O)O	0.9	10 nM	1.7 nM	Non-toxic
CC[C@H](C[C@H](O)[C@@H](N)CN1CC(=O)N(c2ccccc2Cl)CC1(C)C)C(=O)NCC1(CO)CCCC1.O=C(O)/C=C/C(=O)O	0.7	3 nM	1.1 nM	Toxic

SMILES	Ratio IC50 [1]	IC50 (Renin [2])	IC50 (Renin [3])	Activity (Rattus norvegicus)
CC(C)[C@H](C[C@H](O)[C@@H](N)CN1CC(=O)N(c2ccccc2Cl)CC1(C)C)C(=O)Nc1ncc(F)cc1F.O=C(O)/C=C/C(=O)O	0.7	3.3 nM	1.7 nM	Toxic
CC(C)[C@H](C[C@H](O)[C@@H](N)CN1CC(=O)N(c2ccccc2Cl)CC1(C)C)C(=O)N[C@H]1C2CC3CC1C[C@](O)(C3)C2.O=C(O)/C=C/C(=O)O	0.9	2.2 nM	1.3 nM	Non-toxic
CCCCNC(=O)[C@@H](C[C@H](O)[C@@H](N)CN1CC(=O)N(c2cc(F)ccc2Cl)CC1(C)C)C(C)C	1.2	–	–	–
COC(=O)C(C)(C)CNC(=O)[C@@H](C[C@H](O)[C@@H](N)CN1CC(=O)N(c2ccccc2Cl)CC1(C)C)C(C)C.O=C(O)/C=C/C(=O)O	1.6	23 nM	1.8 nM	Toxic
CC(C)[C@H](C[C@H](O)[C@@H](N)CN1CC(=O)N(c2ccccc2Cl)CC1(C)C)C(=O)Nc1ccc(F)c(F)c1.O=C(O)/C=C/C(=O)O	4.5	21 nM	1.9 nM	Toxic
CC(C)NC(=O)[C@@H](C[C@H](O)[C@@H](N)CN1CC(=O)N(c2ccccc2Cl)CC1(C)C)C(C)C.O=C(O)/C=C/C(=O)O	2.7	33 nM	2.9 nM	Toxic
CC(C)[C@H](C[C@H](O)[C@@H](N)CN1CC(=O)N(c2ccccc2Cl)CC1(C)C)C(=O)Nc1ccc(F)cc1F.O=C(O)/C=C/C(=O)O	3	14 nM	2 nM	Toxic
CC(C)CNC(=O)C(C)(C)C[C@H](O)[C@@H](N)CN1CC(=O)N(c2cc(F)ccc2Cl)CC1(C)C.O=C(O)/C=C/C(=O)O	132	738 nM	97 nM	Toxic
CC[C@H](C[C@H](O)[C@@H](N)CN1CC(=O)N(c2ccccc2Cl)CC1(C)C)C(=O)Nc1ncccc1C.O=C(O)/C=C/C(=O)O	2.9	15 nM	3.8 nM	Toxic
CC(C)[C@H](C[C@H](O)[C@@H](N)CN1CC(=O)N(c2ccccc2Cl)CC1(C)C)C(=O)Nc1ccccc1.O=C(O)/C=C/C(=O)O	1.3	9.2 nM	1.4 nM	Toxic
CC(C)[C@H](C[C@H](O)[C@@H](N)CN1CC(=O)N(c2ccccc2Cl)CC1(C)C)C(=O)Nc1ccncc1.O=C(O)/C=C/C(=O)O	1.5	15 nM	1.6 nM	Toxic
Cc1ccc(F)cc1N1CC(C)(C)N(C[C@H](N)[C@@H](O)C[C@@H](C)C(=O)NCC(C)(C)C)CC1=O.O=C(O)/C=C/C(=O)O	0.6	3.4 nM	1.1 nM	Toxic
CC(C)[C@H](C[C@H](O)[C@@H](N)CN1CC(=O)N(c2ccccc2Cl)CC1(C)C)C(=O)NC1CCOCC1.O=C(O)/C=C/C(=O)O	1.4	9.8 nM	2 nM	Toxic
Cc1ccc(F)cc1N1CC(C)(C)N(C[C@H](N)[C@@H](O)C[C@H](C(=O)Nc2cccnc2)C(C)C)CC1=O.O=C(O)/C=C/C(=O)O	3.3	33 nM	2.4 nM	Toxic
CC(C)[C@H](C[C@H](O)[C@@H](N)CN1CC(=O)N(c2ccccc2Cl)CC1(C)C)C(=O)Nc1ccccn1.O=C(O)/C=C/C(=O)O	0.7	3.4 nM	1.8 nM	Toxic
CC[C@H](C[C@H](O)[C@@H](N)CN1CC(=O)N(c2ccccc2Cl)CC1(C)C)C(=O)NCC1(CO)CCCCC1.O=C(O)/C=C/C(=O)O	0.6	3.4 nM	1.1 nM	Toxic
CC(C)[C@H](C[C@H](O)[C@@H](N)CN1CC(=O)N(c2ccccc2Cl)CC1(C)C)C(=O)Nc1cccnc1	1.9	19 nM	2.1 nM	–
